In ChEMBL document CHEMBL3792365, “Dioxol and dihydrodioxin analogs of 2- and 3-phenylacetonitriles as potent anti-cancer agents with nanomolar activity against a variety of human cancer cells” (2016):
Calls of active or inactive are those of the source. No cut-off for these calls is given here.

Key:
HT-29 = test: Growth inhibition of human HT-29 cells after 48 hrs by sulforhodamine B assay; format: functional; details: HT-29, 48 h
Procedure, shortened: (§1)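 Five-dose testing against a 60-line human tumor cell panel. GI50 is the drug concentration giving a 50% reduction in net protein increase relative to untreated control cells.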

Tubulin (Homo sapiens) [1] = biological target: T1, Tubulin (Homo sapiens) (UniProt P68371+Q9H4B7+P0DPH7+P68366+Q13509+Q71U36+P04350+Q3ZCM7+P07437+P68363+Q9BQE3+Q6PEY2+Q13885+Q9BVA1+Q9BUF5); test: Induction of tubulin depolymerization (unknown origin) in slow phase assessed as depolymerization rate at 10 uM (reference value: 1.3 +/- 0.1 10^-5AU/sec); format: protein-complex assay
[2] = Growth inhibition of human HOP92 cells after 48 hrs by sulforhodamine B assay; format: functional; details: HOP-92, 48 h; procedure, shortened: as §1
U-251 = test: Growth inhibition of human U251 cells after 48 hrs by sulforhodamine B assay; format: functional; details: U-251, 48 h
Procedure, shortened: (§2)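 Five-dose concentration series run across a panel of 60 human tumour cell lines. GI50 is taken as the drug concentration giving a 50% reduction in net protein increase relative to untreated control cells.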

Tubulin (Homo sapiens) [3] = biological target: T1, Tubulin (Homo sapiens); test: Induction of tubulin depolymerization (unknown origin) in slow phase assessed as depolymerization rate at 100 uM (reference value: 1.3 +/- 0.1 10^-5AU/sec); format: protein-complex assay
[4] = Growth inhibition of human HCT116 cells after 48 hrs by sulforhodamine B assay; format: functional; details: HCT-116, 48 h; procedure, shortened: as §1
NCI-H23 = test: Growth inhibition of human NCI-H23 cells after 48 hrs by sulforhodamine B assay; format: functional; details: NCI-H23, 48 h; procedure, shortened: as §2
[5] = Growth inhibition of human HL-60(TB) cells after 48 hrs by sulforhodamine B assay; format: functional; details: HL-60, 48 h
Procedure, shortened: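 Five-dose study across the 60-cell human tumour panel. GI50 is the drug concentration giving a 50% reduction in net protein increase relative to control cells.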

Tubulin (Homo sapiens) [6] = biological target: T1, Tubulin (Homo sapiens); test: Inhibition of tubulin polymerization (unknown origin) in rapid phase assessed as polymerization rate at 100 uM (reference value: 8.6 +/- 0.4 x 10^-4AU/sec); format: protein-complex assay
Tubulin (Homo sapiens) [7] = biological target: T1, Tubulin (Homo sapiens); test: Inhibition of tubulin polymerization (unknown origin) in rapid phase assessed as polymerization rate at 10 uM (reference value: 8.6 +/- 0.4 x 10^-4AU/sec); format: protein-complex assay
SK-MEL-5 = test: Growth inhibition of human SK-MEL-5 cells after 48 hrs by sulforhodamine B assay; format: functional; details: SK-MEL-5, 48 h; procedure, shortened: as §2
[8] = Growth inhibition of human RPMI8226 cells after 48 hrs by sulforhodamine B assay; format: functional; details: RPMI-8226, 48 h; procedure, shortened: as §2
K562 = test: Growth inhibition of human K562 cells after 48 hrs by sulforhodamine B assay; format: functional; details: K562, 48 h; procedure, shortened: as §1
M14 = test: Growth inhibition of human M14 cells after 48 hrs by sulforhodamine B assay; format: functional; details: M14, 48 h; procedure, shortened: as §1
[9] = Growth inhibition of human COLO205 cells after 48 hrs by sulforhodamine B assay; format: functional; details: COLO 205, 48 h; procedure, shortened: as §1
[10] = Growth inhibition of human Hs 578T cells after 48 hrs by sulforhodamine B assay; format: functional; procedure, shortened: as §1
[11] = Growth inhibition of human SF539 cells after 48 hrs by sulforhodamine B assay; format: functional; details: SF-539, 48 h; procedure, shortened: as §2
[12] = Growth inhibition of human LOXIMVI cells after 48 hrs by sulforhodamine B assay; format: functional; details: LOX IMVI; procedure, shortened: as §1
[13] = Growth inhibition of human IGROV1 cells after 48 hrs by sulforhodamine B assay; format: functional; details: IGROV-1, 48 h; procedure, shortened: as §1
[14] = Growth inhibition of human DU145 cells after 48 hrs by sulforhodamine B assay; format: functional; details: DU-145, 48 h; procedure, shortened: as §1
[15] = Growth inhibition of human SKOV3 cells after 48 hrs by sulforhodamine B assay; format: functional; details: SK-OV-3, 48 h; procedure, shortened: as §2
[16] = Growth inhibition of human SF268 cells after 48 hrs by sulforhodamine B assay; format: functional; details: SF-268, 48 h; procedure, shortened: as §2
MCF7 = test: Growth inhibition of human MCF7 cells after 48 hrs by sulforhodamine B assay; format: functional; details: MCF7, 48 h; procedure, shortened: as §1
A498 = test: Growth inhibition of human A498 cells after 48 hrs by sulforhodamine B assay; format: functional; details: A498, 48 h; procedure, shortened: as §1
[17] = Growth inhibition of human NCI-ADR-RES cells after 48 hrs by sulforhodamine B assay; format: functional; procedure, shortened: as §2
SK-MEL-28 = test: Growth inhibition of human SK-MEL-28 cells after 48 hrs by sulforhodamine B assay; format: functional; details: SK-MEL-28, 48 h; procedure, shortened: as §2
[18] = Growth inhibition of human HCT15 cells after 48 hrs by sulforhodamine B assay; format: functional; details: HCT-15, 48 h; procedure, shortened: as §1
Tubulin (Homo sapiens) [19] = biological target: T1, Tubulin (Homo sapiens); test: Induction of tubulin depolymerization (unknown origin) in slow phase; format: protein-complex assay
[20] = Growth inhibition of human Caki1 cells after 48 hrs by sulforhodamine B assay; format: functional; details: CAKI-1, 48 h; procedure, shortened: as §1
Tubulin (Homo sapiens) [21] = biological target: T1, Tubulin (Homo sapiens); test: Inhibition of tubulin polymerization (unknown origin) in rapid phase; format: protein-complex assay
Tubulin (Homo sapiens) [22] = biological target: T1, Tubulin (Homo sapiens); test: Inhibition of tubulin polymerization (unknown origin) in rapid phase assessed as polymerization rate at 10 to 100 uM; format: protein-complex assay
Tubulin (Homo sapiens) [23] = biological target: T1, Tubulin (Homo sapiens); test: Induction of tubulin depolymerization (unknown origin) in slow phase assessed as depolymerization rate at 10 to 100 uM; format: protein-complex assay

SMILES	GI50 [2]	GI50 (U-251)	GI50 [4]	GI50 (NCI-H23)	GI50 [5]	GI50 (SK-MEL-5)	GI50 [8]	GI50 (M14)	GI50 [9]	GI50 [10]	GI50 [11]	GI50 [12]	GI50 [13]	GI50 [14]	GI50 [15]	GI50 [16]	GI50 (MCF7)	GI50 (A498)	GI50 [17]	GI50 (SK-MEL-28)	further results
COc1ccc(/C=C(\C#N)c2ccc3c(c2)OCO3)cc1	4.22 µM	0.43 µM	0.22 µM	0.86 µM	0.24 µM	0.21 µM	0.49 µM	0.12 µM	0.14 µM	0.46 µM	0.25 µM	0.57 µM	3.6 µM	0.59 µM	0.4 µM	0.73 µM	0.08 µM	0.2 µM	0.08 µM	0.45 µM	GI50 (HT-29): 0.06 µM; Activity (Tubulin (Homo sapiens) [1]): 1.8 ×10⁻⁵ AU/sec; Activity (Tubulin (Homo sapiens) [3]): 2 ×10⁻⁵ AU/sec; Activity (Tubulin (Homo sapiens) [6]): 8.9 ×10⁻⁴ AU/sec; Activity (Tubulin (Homo sapiens) [7]): 8 ×10⁻⁴ AU/sec; GI50 (K562): 0.04 µM; GI50 [18]: 0.07 µM
COc1cc(/C(C#N)=C/c2ccc3c(c2)OCCO3)cc(OC)c1OC	0.12 µM	0.05 µM	0.03 µM	0.16 µM	0.04 µM	0.03 µM	0.06 µM	0.03 µM	0.12 µM	0.07 µM	0.02 µM	0.06 µM	0.63 µM	0.13 µM	0.04 µM	0.11 µM	0.04 µM	0.03 µM	0.03 µM	0.06 µM	Activity (Tubulin (Homo sapiens) [19]): Dose-dependent effect; Activity (Tubulin (Homo sapiens) [1]): 1.6 ×10⁻⁵ AU/sec; GI50 [20]: 0.05 µM; Activity (Tubulin (Homo sapiens) [3]): 3.2 ×10⁻⁵ AU/sec; Activity (Tubulin (Homo sapiens) [6]): 2 ×10⁻⁴ AU/sec; Activity (Tubulin (Homo sapiens) [7]): 6.9 ×10⁻⁴ AU/sec; GI50 [18]: 0.04 µM; inhibition (Tubulin (Homo sapiens) [21]): Dose-dependent effect
N#C/C(=C\c1cccc2ccccc12)c1ccc2c(c1)OCO2	4.55 µM	3.85 µM	3.72 µM	6.45 µM	3.5 µM	3.2 µM	4.49 µM	3.13 µM	2.58 µM	3.54 µM	2.71 µM	4.22 µM	5.95 µM	6.94 µM	3.58 µM	8.99 µM	1.99 µM	1.17 µM	2.52 µM	5.84 µM	GI50 (HT-29): 3.02 µM; GI50 [20]: 4.18 µM; GI50 (K562): 0.79 µM; GI50 [18]: 1.77 µM
N#C/C(=C\c1cc2ccccc2s1)c1ccc2c(c1)OCO2	17 µM	0.06 µM	0.04 µM	0.32 µM	0.03 µM	0.06 µM	0.19 µM	0.04 µM	0.03 µM	0.08 µM	0.04 µM	0.05 µM	0.09 µM	0.21 µM	0.06 µM	1.64 µM	0.09 µM	0.03 µM	0.04 µM	0.24 µM	GI50 (HT-29): 0.03 µM; GI50 [20]: 0.05 µM; inhibition (Tubulin (Homo sapiens) [22]): inactive; Activity (Tubulin (Homo sapiens) [23]): inactive; GI50 (K562): 0.04 µM; GI50 [18]: 0.04 µM
